Assay [1] relates to Pseudomonas aeruginosa. In words: Antimicrobial activity against blaVIM-2-producing multidrug-resistant Pseudomonas aeruginosa VA-182/00 clinical isolate assessed as meropenem MIC at 32 ug/ml by broth microdilution method (reference value: 128 ug/ml). Type of assay: functional. The note with it: dose 32 µg/ml. An outline of the steps: (§1)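 Inoculum was 5×10^4 CFU/well. Each inhibitor was present at a fixed 32 μg/mL, and MICs were also taken without inhibitor.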
For orientation: In broth dilution the organism is exposed to a series of concentrations in liquid medium.

Assay [2] has as its system Bacteria. In words: Competitive inhibition of bacterial NDM-1 (unknown origin) assessed as Zn(II) content at 48 uM by overnight equilibrium dialysis. An outline of the steps:
(§2)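 VIM-2 or NDM-1 (3 μM final) in 50 mM HEPES pH 7.5 mixed with compound at 0–48 μM. Incubated 1 h on ice, then dialysed overnight at 4 °C against 50 mM HEPES pH 7.5. Zn(II) content measured by atomic absorption at 213.86 nm against a zinc standard curve. Each point averages three samples.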
(In general: In equilibrium dialysis free small molecules cross a membrane that holds back macromolecules.)

Assay [3] concerns Klebsiella pneumoniae. In words: Antimicrobial activity against blaVIM-1-producing multidrug-resistant Klebsiella pneumoniae K47-25 clinical isolate assessed as meropenem MIC at 32 ug/ml by broth microdilution method (reference value: […] ug/ml). The note with it: dose 32 µg/ml. The format is functional. In outline: as §1
Assay [4] has as its system Bacteria. In words: Inhibition of bacterial VIM-2 (unknown origin) assessed as ternary complex formation using 10 uM enzyme concentration at 50 uM by native MS analysis. In outline:
(§3)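 Purified VIM-2 or NDM-1 was given 2 mM TCEP and 2 equiv ZnCl2, incubated 1 h, and dialysed overnight into 100 mM ammonium acetate pH 7.5. Enzyme at 10 μM was then incubated 5 min with 50 μM compound. Positive-mode nanoESI on an Orbitrap, scanning m/z 1000–4000. Species assigned from deconvoluted masses.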

For assay [5], the system named is Bacteria. In words: Inhibition of bacterial NDM-1 (unknown origin) expressed in Escherichia coli EXPRESS BL21(DE3) assessed as inhibition constant by measuring rate of substrate hydrolysis at 100 uM by UV-visible spectrophotometry relative to control. In outline:
(§4)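 Reporter-substrate assay with purified MBL (1–70 nM final) in 50 mM HEPES pH 7.5 at 30 °C. […] Inhibitor 0.5–1000 μM final. Ki derived from the v0/vi vs [I] slope assuming competitive inhibition, or from a Dixon plot. Ki given when inhibition >70%, otherwise % inhibition at 100 μM. Triplicate.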

Assay [6] relates to Bacteria. In words: Inhibition of bacterial NDM-1 (unknown origin) assessed as ternary complex formation using 10 uM enzyme concentration at 50 uM by native MS analysis. In outline:
as §3

The subject of assay [7] is Bacteria. In words: Inhibition of bacterial IMP-1 (unknown origin) expressed in Escherichia coli EXPRESS BL21(DE3) assessed as inhibition constant by measuring rate of substrate hydrolysis at 100 uM by UV-visible spectrophotometry relative to control. In outline: as §4
Assay [8] is described as follows: Inhibition of bacterial VIM-1 (unknown origin) expressed in Escherichia coli EXPRESS BL21(DE3) assessed as inhibition constant by measuring rate of substrate hydrolysis by UV-visible spectrophotometry. Further details: species or system Bacteria. In outline: as §4
Assay [9] is described as follows: Inhibition of bacterial VIM-2 (unknown origin) expressed in Escherichia coli EXPRESS BL21(DE3) assessed as inhibition constant by measuring rate of substrate hydrolysis by UV-visible spectrophotometry. Further details: species or system Bacteria. In outline: as §4
For assay [10], the system named is Escherichia coli. In words: Antimicrobial activity against blaNDM-1-producing multidrug-resistant Escherichia coli SI-004 clinical isolate assessed as meropenem MIC at 32 ug/ml by broth microdilution method (reference value: 64 ug/ml).
Assay [11] concerns Klebsiella pneumoniae. In words: Antimicrobial activity against blaVIM-4-producing multidrug-resistant Klebsiella pneumoniae VA-416/02 clinical isolate assessed as meropenem MIC at 32 ug/ml by broth microdilution method (reference value: […] ug/ml). Type of assay: functional. The note with it: dose 32 µg/ml. In outline: as §1
Assay [12] can be described thus: Inhibition of bacterial VIM-4 (unknown origin) expressed in Escherichia coli EXPRESS BL21(DE3) assessed as inhibition constant by measuring rate of substrate hydrolysis by UV-visible spectrophotometry. Further details: species or system Bacteria. An outline of the steps:
as §4

In assay [13] the test system is Bacteria. In words: Competitive inhibition of bacterial VIM-2 (unknown origin) assessed as Zn(II) content by at 48 uM by overnight equilibrium dialysis. An outline of the steps: as §2
Assay [14] is described as follows: Inhibition of bacterial Metallo-beta-lactamase NDM-1 (unknown origin). Further details: species or system Bacteria. An outline of the steps:
as §4

Assay [15] can be described thus: Inhibition of bacterial Metallo-beta-lactamase VIM-4 (unknown origin). Further details: species or system Bacteria. In outline:
as §4

Assay [16] can be described thus: Inhibition of bacterial Metallo-beta-lactamase IMP-1 (unknown origin). Further details: species or system Bacteria. In outline: as §4
The nature of assay [17]: Inhibition of bacterial Metallo-beta-lactamase VIM-2 (unknown origin). Further details: species or system Bacteria. In outline:
as §4

The target in assay [18] is Insulin-degrading enzyme (Homo sapiens) (UniProt P14735). In words: Inhibition of recombinant human IDE using ATTO 655-Cys-Lys-Leu-Val-Phe-Phe-Ala-Glu-Asp-Trp as substrate at 0.4 uM measured after 45 mins by fluorescence assay relative to control.
Insulin-degrading enzyme (Homo sapiens), sequence (P14735 whole entry): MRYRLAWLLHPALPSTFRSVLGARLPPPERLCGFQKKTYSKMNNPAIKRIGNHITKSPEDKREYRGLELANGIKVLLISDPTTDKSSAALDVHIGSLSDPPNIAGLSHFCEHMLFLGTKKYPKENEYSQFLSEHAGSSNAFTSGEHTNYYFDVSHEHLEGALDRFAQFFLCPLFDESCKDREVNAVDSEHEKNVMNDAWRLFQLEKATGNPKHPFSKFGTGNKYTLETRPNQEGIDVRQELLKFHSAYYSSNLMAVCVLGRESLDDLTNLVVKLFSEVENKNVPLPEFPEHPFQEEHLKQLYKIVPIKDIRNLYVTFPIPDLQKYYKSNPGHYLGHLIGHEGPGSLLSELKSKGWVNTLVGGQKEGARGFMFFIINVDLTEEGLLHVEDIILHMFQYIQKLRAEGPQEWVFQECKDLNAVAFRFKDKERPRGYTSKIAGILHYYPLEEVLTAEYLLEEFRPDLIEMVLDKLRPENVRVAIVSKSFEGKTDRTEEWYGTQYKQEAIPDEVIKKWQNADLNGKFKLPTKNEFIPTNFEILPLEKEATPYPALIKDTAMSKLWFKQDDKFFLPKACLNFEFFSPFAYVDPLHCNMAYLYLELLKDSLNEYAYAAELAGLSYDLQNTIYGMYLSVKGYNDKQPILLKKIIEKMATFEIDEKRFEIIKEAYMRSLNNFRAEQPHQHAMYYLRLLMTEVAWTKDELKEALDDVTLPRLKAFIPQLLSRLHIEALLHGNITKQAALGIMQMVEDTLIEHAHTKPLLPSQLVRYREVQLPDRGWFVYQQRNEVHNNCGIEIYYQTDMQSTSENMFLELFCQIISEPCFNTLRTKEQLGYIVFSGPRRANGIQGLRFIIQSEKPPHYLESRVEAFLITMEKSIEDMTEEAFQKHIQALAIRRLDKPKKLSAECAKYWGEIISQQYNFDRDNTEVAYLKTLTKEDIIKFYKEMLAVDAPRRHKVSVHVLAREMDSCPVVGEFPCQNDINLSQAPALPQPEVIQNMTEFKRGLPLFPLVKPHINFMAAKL
The nature of assay [19]: Inhibition of bacterial Metallo-beta-lactamase VIM-1 (unknown origin). Further details: species or system Bacteria. In outline: as §4
The subject of assay [20] is Bacteria. In words: Inhibition of bacterial Metallo-beta-lactamase VIM-1 (unknown origin) at 100 uM relative to control. In outline:
as §4

Assay [21] is described as follows: Inhibition of bacterial NDM-1 (unknown origin) expressed in Escherichia coli EXPRESS BL21(DE3) assessed as inhibition constant by measuring rate of substrate hydrolysis by UV-visible spectrophotometry. Further details: species or system Bacteria. In outline:
as §4

The subject of assay [22] is Bacteria. In words: Inhibition of bacterial Metallo-beta-lactamase NDM-1 (unknown origin) at 100 uM relative to control. An outline of the steps: as §4
The test system of assay [23] is Escherichia coli. In words: Antimicrobial activity against blaNDM-1-producing multidrug-resistant Escherichia coli SI-004 clinical isolate. The format is functional. An outline of the steps: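 Broth microdilution per CLSI in cation-supplemented Mueller–Hinton broth with an inoculum of 5×10^4 CFU/well.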
Assay [24] has as its system Pseudomonas aeruginosa. In words: Antimicrobial activity against blaVIM-2-producing multidrug-resistant Pseudomonas aeruginosa VA-182/00 clinical isolate. The format is functional.

Each structure is given as a SMILES string. In brackets after ≈: the same amount, converted by molar mass. Activity calls are given as the source filed them. The rule behind the calls is not given here. Some results are limits rather than exact numbers.

Broadly, the MIC is the lowest concentration that inhibits growth of the organism. Usually inhibition stands for the drop in the measured response relative to a control, in per cent. Usually Ki stands for the equilibrium dissociation constant of an inhibitor or competing ligand from its target. Turning to `O=C(O)[C@H](CCCn1c(-c2ccccc2)n[nH]c1=S)N(Cc1cccnc1)Cc1cccnc1`, the MIC in assay [1] worked out at 128 mg/L; in assay [3] it was 4 mg/L; in assay [10] it was 64 mg/L; in assay [11], 1 mg/L. Besides, the inhibition entry in [2], in assay [4], in [6] and in assay [13] was “Active” throughout. Also, the inhibition in assay [5] is 67%; in [7], under 30%. In addition, the inhibition constant Ki in [8] was 2.6 µM; in assay [9], 0.42 µM; in assay [12], 0.52 µM.
For the compound `O=C(Nc1ccccc1)NC(CCCn1c(-c2ccccc2)n[nH]c1=S)C(=O)O` (centres undefined), the Ki result in assay [14] is “Not Active”; in [15] it was 4.14 µM; in assay [16], “Not Active”; in [17] it was 6.93 µM.
On to `O=C(C[C@H](Cc1ccc2ccccc2c1)n1cc(CNC(=O)c2ccc(F)cc2)nn1)NO`, for which the inhibition in assay [18] came to 65%.
On to `O=C(O)CCCCn1c(-c2ccccc2)n[nH]c1=S`, for which the Ki entry in assay [14] is “Not Active”; in assay [15], 1.13 µM; in assay [19], 13.9 µM; in assay [16], “Not Active”; in assay [17], 2.81 µM. The compound also yielded an inhibition in assay [20] of 57%.
With `O=C(O)[C@H](CCCn1c(-c2ccccc2)n[nH]c1=S)N(Cc1cncs1)Cc1cncs1`, the MIC came to 128 mg/L in assay [1], 1 mg/L in [3], 32 mg/L in assay [10] and 1 mg/L in assay [11]. The inhibition result in assay [2], in assay [4], in assay [6] and in assay [13] was “Active” each time. The inhibition in assay [7] is under 30%. Moreover, the Ki in assay [8] turned out to be 0.3 µM; in assay [9], 0.1 µM; in assay [21], 28 µM; in [12], 0.14 µM.
Consider `CC(C)(C)OC(=O)N[C@@H](CCCn1c(-c2ccccc2)n[nH]c1=S)C(=O)O`, for which the inhibitory constant (Ki) was 1.51 µM in assay [15], 30.8 µM in assay [19], “Not Active” in assay [16] and 1.95 µM in assay [17]. Besides, the inhibition in assay [22] was determined as 35%.
Consider `C[C@@H](O)[C@H]1C(=O)N2C(C(=O)O)=C(S[C@@H]3CN[C@H](C(=O)N(C)C)C3)[C@H](C)[C@H]12` [MEROPENEM], for which the results for the minimal inhibitory concentration (MIC) in assay [23] and in [24] were 64 mg/L (≈ 167 µM) and 128 mg/L (≈ 334 µM), respectively.
